Publication PMC12152739 (Chemical Science, 2025)
Converted amounts (≈) assume the structure as drawn. Read-outs that look alike come from different tables or passages of the source.

Columns and labels:
NDM-1 [1] = target: T1, NDM-1 (Klebsiella pneumoniae, UniProt C7C422); test: Steady-state hydrolysis kinetics and UV difference spectra with purified NDM-1; type: biochemical; conditions: for hydrolysis monitored by UV difference spectroscopy: NDM-1, 200 : 1 S : E ratio, 220 nm to 300 nm; for K M: substrate hydrolysis by NDM-1, 30 °C, 10 mM HEPES, 200 mM NaCl pH 7.5, 20 μM ZnSO4
[2] = tested on: E. coli DH10B cells harboring the pMBLe blaIMP-1 plasmid; test: Broth microdilution MIC in ID-CAMHB, E. coli producing IMP-1; type: cell-based; conditions: Escherichia coli, higher levels of IMP-1 (IPTG-induced)
Procedure, shortened: (§1)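 Broth microdilution per CLSI in iron-depleted cation-adjusted Mueller–Hinton broth. DH10B carries the MBL gene on pMBLe with its native signal peptide under an IPTG-inducible promoter; inoculum in broth with 0–200 μM IPTG, final 5 × 10^5 CFU mL−1. Incubation 37 °C, 18 h; mode of three independent experiments. Enzyme levels by anti-strep-tag II immunoblot of drug-free growth wells, DnaK loading control.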

IMP-1 [3] = target: T2, IMP-1 (Serratia marcescens, UniProt P52699); test: Steady-state hydrolysis kinetics and UV difference spectra with purified IMP-1; type: biochemical; conditions: for hydrolysis monitored by UV difference spectroscopy: IMP-1, 200 : 1 S : E ratio, 220 nm to 300 nm
IMP-1 [4] = target: T2, IMP-1; test: Inhibition of nitrocefin hydrolysis by IMP-1; type: biochemical; conditions: 2 nM IMP-1, 5 min preincubation at 30 °C, 50 μM nitrocefin
Procedure, shortened: (§2)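 Recombinant MBL lacking its signal peptide, made in E. coli BL21(DE3) as His-tagged protein, Ni-affinity purified and TEV-cleaved (>95% pure). 2 nM enzyme preincubated 5 min at 30 °C with varied test compound, or its NDM-1 hydrolysis product, or none. Buffer: 10 mM HEPES, 200 mM NaCl pH 7.5, 20 μM ZnSO4. Nitrocefin 50 μM final; initial rates at 495 nm over 300 s. IC50 curves fitted; triplicate.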

NDM-1 [5] = target: T1, NDM-1; test: Inhibition of nitrocefin hydrolysis by NDM-1; type: biochemical; conditions: 2 nM NDM-1, 5 min preincubation at 30 °C, 50 μM nitrocefin
Procedure, shortened: as §2

VIM-2 [6] = target: T3, VIM-2 (Escherichia coli, UniProt Q5U7L7); test: Steady-state hydrolysis kinetics and UV difference spectra with purified VIM-2; conditions: for hydrolysis monitored by UV difference spectroscopy: VIM-2, 200 : 1 S : E ratio, 220 nm to 300 nm
[7] = tested on: E. coli DH10B cells harboring the pMBLe blaNDM-1 plasmid; test: Broth microdilution MIC in ID-CAMHB, E. coli producing NDM-1; type: cell-based
Procedure, shortened: as §1

NDM-5 [8] = target: T4, NDM-5 (Klebsiella pneumoniae, UniProt C7C422, M154L/V88L); test: Steady-state hydrolysis kinetics with purified NDM-5; type: biochemical; conditions: FDC hydrolysis by NDM-5, 30 °C, pH 7.5
Procedure, shortened: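 Purified enzyme in 10 mM HEPES, 200 mM NaCl pH 7.5 with 20 μM ZnSO4, at 30 °C. Initial velocities of substrate hydrolysis followed at 259 nm, Δε259 = −9430 M−1 cm−1, 0.1 cm path cuvette. kcat and KM derived from these initial-rate measurements.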

VIM-2 [9] = target: T3, VIM-2; test: Inhibition of nitrocefin hydrolysis by VIM-2; type: biochemical; conditions: 2 nM VIM-2, 5 min preincubation at 30 °C, 50 μM nitrocefin
Procedure, shortened: as §2

E. coli (blaNDM-5) = conditions: clinical E. coli before ten-fold increase in blaNDM-5 copy number; cited from earlier work
IMP-1 [10] = target: T2, IMP-1; conditions: CAZ hydrolysis by IMP-1; cited from earlier work
NDM-5 [11] = target: T4, NDM-5; conditions: CAZ hydrolysis by NDM-5; cited from earlier work
VIM-2 [12] = target: T3, VIM-2; conditions: CAZ hydrolysis by VIM-2, cited from earlier work

Compound: CC(C)(O/N=C(\C(=O)N[C@@H]1C(=O)N2C(C(=O)[O-])=C(C[N+]3(CCNC(=O)c4ccc(O)c(O)c4Cl)CCCC3)CS[C@H]12)c1csc(N)n1)C(=O)O [FDC, cefiderocol]
- hydrolysis monitored by UV difference spectroscopy (NDM-1 [1]): efficiently hydrolyzes
- K M (NDM-1 [1]): 443 ± 59 µM
- MIC [2]: 0.06 µg/mL (≈ 0.0798 µM)
- K M (IMP-1 [3]; FDC hydrolysis by IMP-1, 30 °C, pH 7.5): 300 ± 120 µM
- hydrolysis monitored by UV difference spectroscopy (IMP-1 [3]): negligible activity
- inhibition of nitrocefin hydrolysis activity (IMP-1 [4]): inhibited
- inhibition of nitrocefin hydrolysis activity (NDM-1 [5]): largely unperturbed
- K M (VIM-2 [6]; FDC hydrolysis by VIM-2, 30 °C, pH 7.5): 250 ± 80 µM
- hydrolysis monitored by UV difference spectroscopy (VIM-2 [6]): negligible activity
- increase in MIC values ([7]; E. coli laboratory strain, NDM-1 overproduction vs basal level): 16 fold
- MIC ([7]; Escherichia coli, ID-CAMHB, higher levels of NDM-1 (IPTG-induced)): 0.5 µg/mL (≈ 0.665 µM)
- K M (NDM-5 [8]): 405 ± 40 µM
- k cat (NDM-5 [8]): 75 ± 3 s⁻¹
- inhibition of nitrocefin hydrolysis activity (VIM-2 [9]): inhibited
- MIC (E. coli (blaNDM-5)): 2 µg/mL (≈ 2.66 µM)

Compound: CC(C)(O/N=C(\C(=O)N[C@@H]1C(=O)N2C(C(=O)[O-])=C(C[n+]3ccccc3)CS[C@H]12)c1csc(N)n1)C(=O)O [CAZ, ceftazidime]
- hydrolysis monitored by UV difference spectroscopy (NDM-1 [1]): can turnover
- K M (NDM-1 [1]): 45 ± 12 µM
- K M (IMP-1 [10]): 44 ± 3 µM
- k cat (IMP-1 [10]): 8 ± 1 s⁻¹
- k cat /K M (IMP-1 [10]): 180000 M⁻¹ s⁻¹
- hydrolysis monitored by UV difference spectroscopy (IMP-1 [3]): can turnover
- hydrolysis monitored by UV difference spectroscopy (VIM-2 [6]): can turnover
- K M (NDM-5 [11]): 86 ± 11 µM
- k cat (NDM-5 [11]): 15 s⁻¹
- k cat /K M (NDM-5 [11]): 180000 M⁻¹ s⁻¹
- k cat /K M (VIM-2 [12]): 50000 M⁻¹ s⁻¹
- K M (VIM-2 [12]; standard deviations <10%): 72 µM
- k cat (VIM-2 [12]; standard deviations <10%): 3.6 s⁻¹
